Usually IC50 stands for the concentration that inhibits the measured activity by half.

Data set [1] concerns KG1a cells. Nature of the data set: MTT cytotoxicity assay, KG1a. In kind it is cell-based, human. The conditions noted are these: for IC50: Homo sapiens, KG-1a, 72 h, read-out: IC50 KG1a. A digest of the protocol:
(§1)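 Exponentially growing leukaemia lines were seeded at 1 × 10⁴ cells/well in supplemented RPMI 1640. After 24 h, test compounds were added over a concentration range for 72 h, with adriamycin as positive control. MTT (5 mg/ml stock) was added for 4 h. Plates were spun at 2000 rpm for 20 min, the supernatant replaced by DMSO, and absorbance read at 570 nm. IC50 was fitted; each value is the mean of three independent experiments.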
Background: Tetrazolium assays rely on reduction of a dye to a coloured formazan, in cell work by metabolically active cells.

Data set [2] relates to HL-60 cells. Nature of the data set: MTT cytotoxicity assay, HL-60. The data set is classed as cell-based. The conditions noted are these: Homo sapiens, HL-60, 72 h, read-out: IC50 HL-60. A digest of the protocol: as §1
The conditions of data set [3]: cited from earlier work.
The conditions of data set [4]: cited from earlier work. The source holds these as a separate data set.

Regarding `COc1cccc2c1C(=O)c1c(O)c3c(c(O)c1C2=O)C[C@@](O)(C(=O)CO)C[C@@H]3O[C@H]1C[C@H](N)[C@H](O)[C@H](C)O1` [ADR, adriamycin], the IC50 in data set [1] was 750 ± 50 nM; in data set [2], 22 ± 5 nM. For the same compound, the “drop of activity against KG1a than that against HL-60” value in data set [1] (ratio of IC50 values) is 34 folds.
Take `C=C1C(=O)O[C@H]2[C@H]1CC/C(C)=C/CC[C@@]1(C)O[C@@H]21` [PTL, Parthenolide]: the figures for the IC50 in data set [1] and in data set [2] were 6100 ± 1800 nM and 3800 ± 1200 nM, respectively. The “stability in acidic and basic conditions” value in data set [3] was “instability in both acidic and basic conditions”. In addition, the solubility result in data set [4] is “poor solubility”.
